21 compounds from ChEMBL document CHEMBL1156630, “Investigations on the 4-quinolone-3-carboxylic acid motif. 2. Synthesis and structure-activity relationship of potent and selective cannabinoid-2 receptor agonists endowed with analgesic activity in vivo” (J Med Chem, 2008) can be followed below.

Activity calls are given as the source filed them. The rule behind the calls is not given here.

For one assay, the target named is Cannabinoid receptor 1 (Homo sapiens, UniProt P21554). The assay is described as follows: biochemical. The class given is cell-based, HEK293.
A further assay deals with Cannabinoid receptor 2 (Homo sapiens, UniProt P34972). Kind of assay: Displacement of [3H]CP-55940 from human CB2 receptor expressed in HEK293 cells. The class given is cell-based. For orientation: Displacement assays read how much labelled ligand stays bound in the presence of the test substance.
The species named for a further assay is Homo sapiens. Kind of assay: Selectivity for human CB2 receptor over human CB1 receptor. A digest of the protocol: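 Ratio Ki(CB1)/Ki(CB2) from radioligand displacement on HEK-cell membranes expressing human CB1 or CB2. Ki derived from IC50 via Cheng-Prusoff. Final DMSO below 0.1%.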
Assay [1] relates to Mus musculus. The assay is described as follows: Analgesic activity in mouse assessed as inhibition of formalin-induced nociceptive response at 3 mg/kg, ip in presence of AM630. The class given is functional, organism-based. Set-up: dose 3 mg/kg. A digest of the protocol:
(§1)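 Mice, 8-10 per group, randomly assigned; 1.25% formalin into dorsal hind paw. Drug given ip in 10% DMSO/0.9% NaCl 15 min before formalin; AM630 3 mg/kg ip given 5 min before compound. Licking, lifting, flinching, shaking and favoring timed in 5-min bins over 60 min; second phase 15-60 min. Two-way ANOVA with Bonferroni.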

Assay [2] relates to Mus musculus. The assay is described as follows: Analgesic activity in mouse assessed as inhibition of formalin-induced nociceptive response at 3 mg/kg, ip. The class given is functional, organism-based. Further details: dose 3 mg/kg. A digest of the protocol:
as §1

Cannabinoid receptor 1, sequence (P21554 whole entry): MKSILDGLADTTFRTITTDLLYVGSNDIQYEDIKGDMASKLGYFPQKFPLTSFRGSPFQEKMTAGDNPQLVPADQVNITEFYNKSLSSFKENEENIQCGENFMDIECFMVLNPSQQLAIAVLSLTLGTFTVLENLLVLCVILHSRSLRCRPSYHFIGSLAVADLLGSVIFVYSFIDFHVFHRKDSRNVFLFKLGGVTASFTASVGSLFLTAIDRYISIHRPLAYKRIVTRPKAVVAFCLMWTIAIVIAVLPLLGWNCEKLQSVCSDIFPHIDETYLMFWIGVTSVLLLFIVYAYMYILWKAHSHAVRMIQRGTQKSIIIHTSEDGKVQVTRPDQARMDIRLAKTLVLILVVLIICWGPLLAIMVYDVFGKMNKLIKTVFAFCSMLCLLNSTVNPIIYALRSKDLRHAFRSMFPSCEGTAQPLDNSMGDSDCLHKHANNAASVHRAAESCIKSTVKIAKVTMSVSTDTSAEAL
Cannabinoid receptor 2, sequence (P34972 whole entry): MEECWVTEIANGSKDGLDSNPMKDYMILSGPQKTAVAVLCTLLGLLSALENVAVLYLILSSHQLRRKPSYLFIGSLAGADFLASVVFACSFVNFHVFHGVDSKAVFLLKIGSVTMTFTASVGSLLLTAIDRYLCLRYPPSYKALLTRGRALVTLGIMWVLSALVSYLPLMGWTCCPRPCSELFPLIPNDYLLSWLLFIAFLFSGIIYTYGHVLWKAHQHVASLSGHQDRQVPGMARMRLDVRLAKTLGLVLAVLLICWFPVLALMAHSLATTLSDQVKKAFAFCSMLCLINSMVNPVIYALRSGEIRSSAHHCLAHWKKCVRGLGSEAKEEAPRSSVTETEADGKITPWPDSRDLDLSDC

On to `C=CCCCn1cc(C(=O)NC23CC4CC(CC(C4)C2)C3)c(=O)c2cc(Br)ccc21`, for which the values for the Ki at Cannabinoid receptor 1 and on Cannabinoid receptor 2 were 0.696 µM and 0.0094 µM, respectively. In addition, in the assay filed under Homo sapiens, the Ratio Ki is 74.4.
As to `C=CCn1cc(C(=O)NC23CC4CC(CC(C4)C2)C3)c(=O)c2c(OC)ccc(OC)c21`, the Ki at Cannabinoid receptor 1 was above 10 µM; on Cannabinoid receptor 2, 0.0092 µM. The Ratio Ki in the assay filed under Homo sapiens is above 1090.
For `CCCCCn1cc(C(=O)NC23CC4CC(CC(C4)C2)C3)c(=O)c2ccc(Sc3ccccc3)cc21` the same measures were 0.0053 µM, 0.0016 µM and 3.3.
`CCCCCn1cc(C(=O)NC23CC4CC(CC(C4)C2)C3)c(=O)c2ccccc21`: the Ki on Cannabinoid receptor 1 was determined as 0.0421 µM; on Cannabinoid receptor 2 it was 0.0047 µM. Besides, in the assay listed under Homo sapiens, the Ratio Ki stood at 9.
In the same order, the values of `CCCCCn1cc(C(=O)NC23CC4CC(CC(C4)C2)C3)c(=O)c2cc(Sc3ccccc3)ccc21` are 0.64 µM, 0.0034 µM and 189.
For `CCCCCn1cc(C(=O)NC23CC4CC(CC(C4)C2)C3)c(=O)c2cc(/C=C/c3ccc(OC)cc3)ccc21` the same measures were 2.63 µM, 0.0559 µM and 47.
In the same order, the values of `CCCCCn1cc(C(=O)N[C@H](C)c2ccccc2)c(=O)c2ccc(OCC)cc21` are 0.0297 µM, 0.0242 µM and 1.2.
As to `CCCCCn1cc(C(=O)N[C@H](C)c2ccccc2)c(=O)c2ccc(N3CCCC3)cc21`, the Ki amounted to 0.16 µM at Cannabinoid receptor 1 and 0.0171 µM on Cannabinoid receptor 2. The Ratio Ki in the assay filed under Homo sapiens was 9.4.
In the same order, the values of `CCCCCn1cc(C(=O)NC23CC4CC(CC(C4)C2)C3)c(=O)c2cc(C(F)(F)F)ccc21` are 2.52 µM, 0.0116 µM and 217.
With `CCCCCn1cc(C(=O)NC23CC4CC(CC(C4)C2)C3)c(=O)c2cc(-c3ccccc3)ccc21`, the Ki on Cannabinoid receptor 1 is above 10 µM; at Cannabinoid receptor 2 it was 0.0038 µM. Further, in the assay filed under Homo sapiens, the Ratio Ki is above 2670.
In the same order, the values of `CCCCCn1cc(C(=O)NC23CC4CC(CC(C4)C2)C3)c(=O)c2ccc(F)cc21` are 0.0305 µM, 0.0008 µM and 38.1.
In the case of `CCCCCn1cc(C(=O)NC23CC4CC(CC(C4)C2)C3)c(=O)c2ccc([S+]([O-])c3ccccc3)cc21` (stereo unspecified), the results for the Ki at Cannabinoid receptor 1 and on Cannabinoid receptor 2 were 0.028 µM and 0.0035 µM, respectively. Besides, in the assay listed under Homo sapiens, the Ratio Ki stood at 8.
In the same order, the values of `CCCCCn1cc(C(=O)NC23CC4CC(CC(C4)C2)C3)c(=O)c2c(OC)ccc(OC)c21` are 2.1 µM, 0.0526 µM and 39.9.
In the same order, the values of `C=CCCn1cc(C(=O)NC23CC4CC(CC(C4)C2)C3)c(=O)c2cc(Br)ccc21` are 2.68 µM, 0.0238 µM and 113.
As for `CCCCCn1cc(C(=O)NC23CC4CC(CC(C4)C2)C3)c(=O)c2ccc(S(=O)(=O)c3ccccc3)cc21`, the results for the Ki at Cannabinoid receptor 1 and at Cannabinoid receptor 2 were 0.0061 µM and 0.0009 µM, respectively.
Turning to `CCCCCn1cc(C(=O)NC23CC4CC(CC(C4)C2)C3)c(=O)c2cc(C(C)C)ccc21`, in the assay on Mus musculus [1], the result was inactive. The outcome in the assay on Mus musculus [2] was Active.
As for `CCCCCn1cc(C(=O)NC23CC4CC(CC(C4)C2)C3)c(=O)c2cc(Br)ccc21`, the values for the Ki at Cannabinoid receptor 1 and on Cannabinoid receptor 2 were 0.996 µM and 0.0143 µM, respectively. Also, in the assay filed under Homo sapiens, the Ratio Ki is 69.4.
As for `CCCCCn1cc(C(=O)N[C@H](C)c2ccccc2)c(=O)c2ccc(F)cc21`, the Ki at Cannabinoid receptor 1 was 0.0143 µM; at Cannabinoid receptor 2 it was 0.0107 µM. Also, the Ratio Ki in the assay listed under Homo sapiens was found to be 1.3.
For `CCCCCn1cc(C(=O)NC23CC4CC(CC(C4)C2)C3)c(=O)c2cc(F)c(-n3cccc3)cc21` the same measures were 0.14 µM, 0.0036 µM and 38.8.
In the same order, the values of `CCCCCn1cc(C(=O)NC23CC4CC(CC(C4)C2)C3)c(=O)c2cc(Oc3ccc(F)c(Cl)c3)ccc21` are 0.739 µM, 0.0161 µM and 46.
For `CCCCCn1cc(C(=O)NC23CC4CC(CC(C4)C2)C3)c(=O)c2ccc(Cl)c(C)c21` the same measures were above 10 µM, 0.0255 µM and above 393.

By Ki is commonly meant a dissociation constant, usually derived from enzyme kinetics or from competition with a known ligand.
